The results in this text go back to ChEMBL document CHEMBL4219260, “Investigation of chemical reactivity of 2-alkoxy-1,4-naphthoquinones and their anticancer activity” (Bioorg Med Chem Lett, 2018).

Some results are limits rather than exact numbers.

What all share (type): functional, cell-based
The test system of one assay is K562. The assay is described as follows: Antiproliferative activity against human K562 cells after 72 hrs by CellTiter-Glo assay. Conditions: K562, 72 h. In short, it runs like this:
(§1)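 Cells from ATCC, checked mycoplasma-free by PCR, grown in RPMI with 10% FBS, 1% penicillin/streptomycin and 2 mM L-glutamine. Seeded and incubated 24 h, then exposed to 0.3, 1, 3 and 10 μM for 72 h. Viability was read by CellTiter-Glo relative to 0.1% DMSO vehicle. IC50 came from standard curve analysis, with doxorubicin as positive control. Three independent experiments, each in triplicate.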

For the next assay, the system named is T47D. The experiment in a line: Antiproliferative activity against human T47D cells after 72 hrs by CellTiter-Glo assay. In short, it runs like this: as §1
For orientation: ATP-based viability assays read luminescence as a measure of living cells.

In another assay the test system is COLO 205. The experiment in a line: Antiproliferative activity against human COLO205 cells after 72 hrs by CellTiter-Glo assay. Conditions: COLO 205, 72 h. The gist of the method:
as §1

Consider `COC(=O)COC1=CC(=O)c2ccccc2C1=O`, for which the IC50 in the assay with K562, in the assay with T47D and in the assay with COLO 205 was above 10 µM throughout.
As for `COC(=O)COC1=CC(=O)c2c(O)cccc2C1=O`, the figures for the IC50 with K562, in the assay on T47D and in the assay with COLO 205 were 1.3 µM, 2.2 µM and 1.9 µM, respectively.
On the same counts, the results for `COC1=CC(=O)c2c(OC)cccc2C1=O` are above 10 µM, above 10 µM and above 10 µM.
With `COC1=CC(=O)c2c(O)cccc2C1=O`, the IC50 with K562 was found to be 1.4 µM; in the assay on T47D it was 2 µM; in the assay on COLO 205, 2.3 µM.
Take `O=C1C=C(O)C(=O)c2c(O)cccc21`: the half-maximal inhibitory concentration (IC50) in the assay with K562, with T47D and in the assay on COLO 205 was above 10 µM in each case.
On to `O=C1C(O)=CC(=O)c2c(O)cccc21`, for which the half-inhibitory concentration (IC50) in the assay on K562, with T47D and in the assay on COLO 205 was above 10 µM throughout.
On to `COC1=CC(=O)c2cccc(O)c2C1=O`, for which the 50% inhibitory concentration (IC50) in the assay on K562, in the assay on T47D and in the assay on COLO 205 was above 10 µM each time.
Regarding `NC(=O)COC1=CC(=O)c2c(O)cccc2C1=O`, the IC50 with K562 worked out at 0.9 µM; with T47D, 1.7 µM; with COLO 205 it was 0.7 µM.
For `O=C(O)COC1=CC(=O)c2c(O)cccc2C1=O` the same measures were above 10 µM, above 10 µM and above 10 µM.
With `CN(C)C(=O)COC1=CC(=O)c2c(O)cccc2C1=O`, the half-inhibitory concentration (IC50) was determined as 1.2 µM with K562, 1 µM with T47D and 1.7 µM in the assay with COLO 205.

A word on the IC50: it is the point on the concentration scale where inhibition reaches its midpoint.
